Reference: publication PMC9514665 (Neuropharmacology, 2021)
Several values for one entry are separate records, joined by “and”; a condition that tells them apart may be missing. Equal values may be shown once. Read-outs that look alike come from different tables or passages of the source. Marks after values point to notes of the source that are not given here.

Assays:
[1] = format: in vivo, mouse; conditions: for concentration at 60 min: both, F1.Scn1a+/−, mouse, in vivo, Plasma Concentration; for concentration at 60 min / Plasma Concentration: F1.Scn1a^+/− mice; for Plasma Concentration: 30 min
[2] = format: in vivo, mouse; conditions: 350 mg/kg chow, subchronic oral
[3] = test system: 2-arachidonoylglycerol (2-AG); experiment: Hippocampal 2-AG concentrations after ABX-1431 treatment; format: in vivo, mouse; conditions: F1.Scn1a^+/− mice
anandamide (AEA) = experiment: Hippocampal anandamide concentrations after ABX-1431 treatment; format: in vivo, mouse; conditions: acute i.p. treatment; F1.Scn1a^+/− mice
Method in brief: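 Acute i.p. dosing of F1.Scn1a+/− mice in ethanol:Tween 80:saline (1:1:18), 10 mL/kg. Whole brains were taken 60 min post-dose after hyperthermia testing, by cervical dislocation without anaesthesia, and snap frozen. Hippocampi were Dounce-homogenised and spun at 20,000g for 30 min at 4°C. Supernatant underwent dichloromethane:methanol (2:1)/0.88% KCl liquid-liquid extraction on ice, avoiding plastics. Analysis was by UHPLC-triple quadrupole LC-MS/MS against external calibration curves. 2-AG: Brown-Forsythe ANOVA, Dunnett's T3. Anandamide: Kruskal-Wallis.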

F1.Scn1a^+/− mice [4] = experiment: Hyperthermia-induced seizures; format: in vivo, mouse
Method in brief: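 Male and female F1.Scn1a+/− mice at P14–16 received i.p. dosing (10 mL/kg; vehicle ethanol:Tween 80:saline 1:1:18). A rectal probe was inserted 15 min before the post-dose time point (30 or 60 min, set by PK), followed by 5-min acclimation. Core temperature was raised 0.5°C every 2 min until first clonic convulsion with loss of posture, or to 42.5°C with a 3-min hold. n = 17–22 per group; logrank Mantel-Cox.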

[5] = Pharmacokinetic analysis in mouse plasma and brain after i.p. injection; format: in vivo
F1.Scn1a^+/− mice [6] = experiment: Spontaneous seizures and survival; format: in vivo, mouse; conditions: 350 mg ABX-1431/kg chow
Method in brief: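 Male and female F1.Scn1a+/− mice had one hyperthermia-induced seizure at P18, then were randomised to untreated or 350 mg/kg medicated chow made from irradiated powdered diet. Continuous 60-h video recording was used to count and score spontaneous GTCS. Treatment continued to P30 for survival. Fisher's exact test covered seizure-free and hindlimb-extension proportions, Mann-Whitney covered frequency, and logrank covered survival.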

CB1 receptor [7] = experiment: Hippocampal CB1 receptor expression by immunoblotting after subchronic treatment; format: in vivo, mouse; conditions: subchronic 350 mg ABX-1431/kg chow; F1.Scn1a^+/− mice; p = 0.0077
Method in brief: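 Hippocampi from F1.Scn1a+/− mice, untreated or fed 350 mg/kg chow, were Dounce-homogenised in buffered 0.32 M sucrose. Membranes were isolated by sequential 2,000g and 20,000g spins at 4°C and protein quantified by Bradford. Membrane protein (20 μg) was run on 10% SDS-PAGE and transferred to PVDF. Rabbit anti-CB1 was detected with fluorescent secondaries (1:20,000). Densitometry was normalised to β-tubulin; Student's t-test.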

neuropathic pain model = conditions: combined with the MAGL inhibitor JZL184; ref Slivicki et al., 2018; cited from earlier work
F1.Scn1a^+/− mice [8] = conditions: 2017, cited from earlier work
CB1 receptor [9] = conditions: repeated exposure to low doses, ref Ghosh et al., 2013, Kinsey et al.; cited from earlier work
wildtype mice = conditions: 10 mg/kg; ref Laprairie et al., 2019; cited from earlier work
Aqueous solubility = format: physicochemical
[10] = Oral bioavailability after subchronic oral administration; format: in vivo, mouse; conditions: sufficient plasma concentrations not achieved
[11] = test system: Genetic Absence Epilepsy Rats from Strasbourg (GAERS); conditions: ref Roebuck et al., 2021, cited from earlier work
CB1 receptor [12] = conditions: ref Laprairie et al., 2017; cited from earlier work
[13] = brain, wildtype mice, 5 mg/kg i.p.
[14] = brain, wildtype mice, 5 mg/kg i.p., converted from ng/mg brain assuming density of 1 g/mL
[15] = plasma, wildtype mice, 5 mg/kg i.p.

SMILES: O=C(OC(C(F)(F)F)C(F)(F)F)N1CCN(Cc2ccc(C(F)(F)F)cc2N2CCCC2)CC1 [ABX-1431]
- concentration at 60 min ([1]; 3 mg/kg i.p.): 198 ± 31 ng/mL
- concentration at 60 min ([1]; 10 mg/kg i.p.): 373 ± 53 ng/mL
- concentration at 60 min ([1]; 30 mg/kg i.p.): 883 ± 114 ng/mL
- Plasma Concentration [2]: 170 to 394 ng/mL
- hippocampal 2-AG concentrations relative to vehicle-treated mice ([3]; acute 10 mg/kg i.p.): 8 fold
- hippocampal 2-AG concentrations increase ([3]; acute 30 mg/kg i.p.): 13 fold
- hippocampal 2-AG concentrations increase ([3]; subchronic oral (350 mg/kg chow)): 15 fold
- effect on hippocampal anandamide concentrations (anandamide (AEA)): not affected
- temperature threshold for thermally-induced seizures (GTCS) (F1.Scn1a^+/− mice [4]; 10 mg/kg i.p., vehicle 40.6 ± 0.1°C, p = 0.0008): 41.3 ± 0.2 °C
- AUC ([5]; mouse, in vivo, ip, 5 mg/kg): 483 ng·h/mL
- Cmax ([5]; mouse, in vivo, ip, 5 mg/kg): 317 ± 40 ng/mL
- brain half-life (in words) ([5]; mouse, in vivo, ip, 5 mg/kg): prolonged
- half-life ([5]; mouse, in vivo, ip, 5 mg/kg): 47 min
- Cmax ([5]; mouse, in vivo, ip, 5 mg/kg, Cmax): 468 ± 40 ng/mL
- survival compared with untreated controls (F1.Scn1a^+/− mice [6]; P18 to P30, p = 0.6803): not different
- effect on spontaneous seizure (GTCS) frequency (F1.Scn1a^+/− mice [6]; 60-h recording, vs untreated, p = 0.0064): significantly increase
- proportion of seizures that progressed to full hindlimb extension (F1.Scn1a^+/− mice [6]; 93/272 seizures, untreated 45/83 (54%), p = 0.0011): 34%
- effect on proportion of mice that exhibited seizures (F1.Scn1a^+/− mice [6]; vs untreated, p = 0.6562): did not affect
- effect on hippocampal CB1 receptor expression (CB1 receptor [7]): significantly lowered

SMILES: O=[N+]([O-])CC(c1ccccc1)c1c(-c2ccccc2)[nH]c2ccccc12 (stereo not shown) [GAT211]
- antinociceptive effect (neuropathic pain model): synergistic

SMILES: C=C(C)[C@@H]1CCC(C)=C[C@H]1c1c(O)cc(CCCCC)cc1O [CBD, cannabidiol]
- effective dose in this model (F1.Scn1a^+/− mice [8]; ref Anderson et al., 2020, 2019a, Kaplan et al.): 100 mg/kg

SMILES: O=C(Oc1ccc([N+](=O)[O-])cc1)N1CCC(C(O)(c2ccc3c(c2)OCO3)c2ccc3c(c2)OCO3)CC1 [JZL184]
- CB1 receptor downregulation and desensitization (CB1 receptor [9]): does not occur

SMILES: O=[N+]([O-])C[C@@H](c1ccccc1)c1c(-c2ccccc2)[nH]c2ccccc12 [GAT229]
- Plasma Concentration ([1]; 10 mg/kg i.p.): 900 ± 100 ng/mL
- Plasma Concentration ([1]; 30 mg/kg i.p. (suspension)): 2600 ± 500 ng/mL
- Plasma Concentration ([1]; 100 mg/kg i.p. (suspension)): 3200 ± 200 ng/mL
- Plasma concentrations in experimental animals ([1]; 30 and 100 mg/kg doses): 7.6–9.3 μM and 2.6–3.2 μg/mL
- Plasma Concentration of GAT229 ([1]; co-treatment GAT229 + ABX-1431 (30 mg/kg + 10 mg/kg)): 2300 ± 300 ng/mL
- effect on locomotor activity (wildtype mice): reduced
- aqueous solubility (Aqueous solubility): poor
- oral bioavailability [10]: poor
- temperature threshold for thermally-induced seizures (GTCS) (F1.Scn1a^+/− mice [4]; 30 mg/kg i.p., vehicle 41.1 ± 0.1°C, p = 0.0152): 41.7 ± 0.2 °C
- temperature threshold for thermally-induced seizures (GTCS) (F1.Scn1a^+/− mice [4]; 100 mg/kg i.p., vehicle 41.1 ± 0.1°C, p = 0.0059): 41.8 ± 0.1 °C
- association with sedation or catalepsy ([11]; GAERs model): not associated
- effect against absence seizures [11]: anticonvulsant effects
- t1/2 [5, 13]: 53 min
- tmax [5, 13]: 30 ng/mL
- AUC [5, 14]: 85 ^* μg min/mL
- Cmax [5, 14]: 888 ± 90 ng/mL
- AUC [5, 15]: 1230 ng·h/mL
- Cmax [5, 15]: 858 ± 167 ng/mL
- t1/2 [5, 15]: 45 min
- tmax [5, 15]: 30 ng/mL
- brain-plasma ([5]; wildtype mice, 5 mg/kg i.p.): 110%
- brain-plasma ratio ([5]; wildtype mice, 5 mg/kg i.p.): 1.1
- EC50 (CB1 receptor [12]): ~295 nM

SMILES: CN1C(=O)CC(=O)N(c2ccccc2)c2cc(Cl)ccc21 [clobazam]
- effective dose in this model (F1.Scn1a^+/− mice [8]; ref Anderson et al., 2019a, Hawkins et al.): 1 mg/kg
